Source: ChEMBL document CHEMBL4266052, “Evaluation of Inhibitory Activities of UK-2A, an Antimycin-Type Antibiotic, and Its Synthetic Analogues against the Production of Anti-inflammatory Cytokine IL-4” (J Nat Prod, 2018)
pIC50: −log10 of the molar value. Active and inactive are the calls of the source. No cut-off for these calls is given here.

How the values were obtained:
RBL-2H3 [1] = experiment: Anti-inflammatory activity in DNP-IgE-stimulated rat RBL2H3 cells assessed as reduction of IL4 secretion pretreated for 10 mins followed by DNP-HSA stimulation measured after 1 hr by ELISA
RBL-2H3 [2] = experiment: Cytotoxicity against rat RBL2H3 cells assessed as inhibition of cell proliferation up to 4000 nM after 24 hrs by CCK8 assay; format: cell-based; details: rbl-2h3, 24 h
In short: (§1)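 RBL-2H3 cells seeded 10^5/well, 12 h at 37 °C, 5% CO2, then exposed to drug in DMEM for 24 h at 37 °C; medium replaced with serum-containing medium, CCK-8 (WST-8) added, absorbance at 450 nm after 1 h. Relative viability vs control, n = 4, Student's t-test p < 0.05.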

RBL-2H3 [3] = experiment: Cytotoxicity against rat RBL2H3 cells assessed as inhibition of cell proliferation at >5 nM after 24 hrs by CCK8 assay; format: cell-based; details: rbl-2h3, 24 h
RBL-2H3 [4] = experiment: Anti-inflammatory activity in DNP-IgE-stimulated rat RBL2H3 cells assessed as reduction of IL4 secretion at >20 nM pretreated for 10 mins followed by DNP-HSA stimulation measured after 1 hr by ELISA; format: functional, cell-based
In short: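 RBL-2H3 cells, 2.5 × 10^4/well, cultured overnight, then sensitised 2 h with 50 ng/mL anti-DNP IgE in DMEM/10% FBS at 37 °C, 5% CO2. After washing, drug added in DMF (0.05% final). After 10 min, challenged with DNP-HSA (50 ng/mL final) for 1 h. Supernatant rat IL-4 measured by ELISA on Luminex multiplex system. Mean ± SEM, n = 3.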

RBL-2H3 [5] = experiment: Anti-inflammatory activity in DNP-IgE-stimulated rat RBL2H3 cells assessed as reduction of IL4 secretion at >2000 nM pretreated for 10 mins followed by DNP-HSA stimulation measured after 1 hr by ELISA; format: functional, cell-based
In short: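 RBL-2H3 cells (2.5 × 10^4/well, cultured overnight in DMEM + 10% FBS, penicillin/streptomycin, 37 °C, 5% CO2) sensitized 2 h with 50 ng/mL anti-DNP IgE, washed, then drug in DMF (0.05% final) added 10 min before DNP-HSA (50 ng/mL final); IL-4 in supernatant after 1 h by rat IL-4 ELISA/Luminex. IC50 from dose–response curves.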

RBL-2H3 [6] = experiment: Cytotoxicity against rat RBL2H3 cells assessed as inhibition of cell proliferation at >40 nM after 24 hrs by CCK8 assay; format: cell-based; details: rbl-2h3, 24 h; in short: as §1

| Compound | pIC50 (RBL-2H3 [1]) | Activity (RBL-2H3 [2]) | Activity (RBL-2H3 [3]) | Activity (RBL-2H3 [4]) | also measured |
| --- | --- | --- | --- | --- | --- |
| CC(C)C(=O)O[C@H]1[C@H](C)OC(=O)[C@@H](NC(=O)c2cccc(NC=O)c2O)COC(=O)[C@@H]1Cc1ccccc1 | 7.38 | Non-Toxic | – | – | – |
| COc1ccnc(C(=O)N[C@H]2COC(=O)[C@H](Cc3ccccc3)[C@@H](OC(=O)CC(C)C)[C@H](C)OC2=O)c1O | 5.36 | Non-Toxic | – | – | – |
| CCCCC[C@H]1C(=O)O[C@H](C)[C@H](NC(=O)c2cccc(NC=O)c2O)C(=O)O[C@@H](C)[C@@H]1OC(=O)CC(C)C | – | – | Toxic | Active | – |
| COc1ccnc(C(=O)N[C@H]2COC(=O)[C@H](Cc3ccccc3)[C@@H](OC(=O)C(C)C)[C@H](C)OC2=O)c1O | 5.86 | Non-Toxic | – | – | Activity (RBL-2H3 [5]): Active |
| CC(C)C(=O)O[C@H]1[C@H](C)OC(=O)[C@@H](NC(=O)c2cccc(NC=O)c2O)[C@@H](C)OC(=O)[C@@H]1Cc1ccccc1 [SPLENOCIN B] | – | – | – | Active | Activity (RBL-2H3 [6]): Toxic |
| CCCC[C@H]1C(=O)OC[C@H](NC(=O)c2nccc(OC)c2O)C(=O)O[C@@H](C)[C@@H]1OC(=O)C(C)C | – | Non-Toxic | – | – | – |
| CCCC[C@H]1C(=O)O[C@H](C)[C@H](NC(=O)c2cccc(NC=O)c2O)C(=O)O[C@@H](C)[C@@H]1OC(=O)CC(C)C [ANTIMYCIN A3] | – | – | Toxic | Active | – |
| CCCCCC[C@H]1C(=O)O[C@H](C)[C@H](NC(=O)c2cccc(NC=O)c2O)C(=O)O[C@@H](C)[C@@H]1OC(=O)CC(C)C [ANTIMYCIN A] | – | – | Toxic | Active | – |
| CCC[C@H]1C(=O)O[C@H](C)[C@H](NC(=O)c2cccc(NC=O)c2O)C(=O)O[C@@H](C)[C@@H]1OC(=O)CC(C)C | – | – | Toxic | Active | – |
